# Assay outcomes as filed in PubChem.
# MLLE-PAM2 inh: inhibitors of PABP1 MLLE–PAM2 peptide binding, primary screen, biochemical, fluorescence polarization, FITC-PAM2, GST-MLLE. Polyadenylate-binding protein 1 (Homo sapiens), P11940. inhibition, % at 20 µM. 0.36% of 360,000 active; in the data active = inhibition above about 35%, passing the limit was not always enough;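 note: plate controls were DMSO wells with GST-MLLE for no effect and wells lacking GST-MLLE protein for full effect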
# eIF4H inh: human eIF4H binding inhibitors, primary screen, translation initiation inhibitor project, biochemical, uHTS, fluorescence polarization; Eukaryotic translation initiation factor 4H (Homo sapiens), Q15056; 0.94% of 290,000 active; inhibition, % at 35 µM; AID 2012, 2009; eIF4H fluorescence polarization binding assay;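 note: calls also rest on retests at 20 µM and on dose response follow-up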
# PABP polyA inh: PABP poly(A) RNA binding inhibitors, primary screen, biochemical, fluorescence polarization, uHTS; Polyadenylate-binding protein 1 (Homo sapiens), P11940; calls only at 35 µM; 1% of 290,000 active; AID 2014, 2009;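 note: calls also rest on retests at 20 µM and on dose response follow-up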
# TCR CD3 inh: inhibitors of human TCR-CD3 interaction, primary screen, biochemical, fluorescence, TAMRA-labeled TCR probe; T-cell receptor (TCR); inhibition, % at 9.4 µM; 0.37% of 360,000 active; AID 651800, 2012; in the data active = inhibition above about 19%;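 note: recombinant mutant TCR 2C K166C tagged with TAMRA read by polarization; 0% = receptor in buffer alone and 100% = receptor with positive control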
# RBBP9 inh: human RBBP9 inhibitors, primary screen, biochemical, fluorescence polarization, FP-Rh probe, HTS; Serine hydrolase RBBP9 (Homo sapiens), O75884; recombinant RBBP9; inhibition, % at 7.94 µM; 0.2% of 220,000 active;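 active = inhibition above the campaign mean of all tested compounds plus 3 SD, cut at about 14% in these data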;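 note: plate controls were DMSO wells with RBBP9 for no effect and wells lacking RBBP9 protein for full effect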
# Target sequence (O75884 whole entry, looked up): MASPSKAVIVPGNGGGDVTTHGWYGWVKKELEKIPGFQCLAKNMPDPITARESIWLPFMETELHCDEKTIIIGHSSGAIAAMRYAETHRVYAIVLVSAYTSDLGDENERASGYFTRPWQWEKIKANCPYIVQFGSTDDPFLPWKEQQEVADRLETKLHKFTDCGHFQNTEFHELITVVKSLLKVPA
#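 System: RBBP9 protein / Quantity: 2.5 µM RBBP9 dispensing solution, before mixing / Also added: Serine-hydrolase probe FP-Rh, 375 nM pre-mixing / Dosing: 7.94 µM single dose, 0.794% DMSO / Timing: enzyme-compound preincubation 30 min, then probe labeling 45 min, 25 °C / Signal: FP readout at 525/598 nm / Controls: DMSO-treated enzyme wells and wells lacking RBBP9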
# An asterisk follows results filed as active; i = inactive; ? = inconclusive; . = not tested or not shown; + = active, no number. Sampled rows, rich in hits. Any-hit rate of the full collection: about 1.6%. Unless noted, the rule behind the calls is not given here.
SMILES,MLLE-PAM2 inh,eIF4H inh,PABP polyA inh,TCR CD3 inh,RBBP9 inh
CCn1c(SCC(=O)O)nc2sc3c(c2c1=O)CCC3,11,48,i,5,-6
COc1ccc(OC)c(S(=O)(=O)NCC2CCN(C(=O)C(=O)c3cccs3)CC2)c1,.,.,.,0,.
COc1ccc(C(CC(=O)NCc2ccccc2)Sc2n[nH]c(-c3ccccc3)n2)cc1 (stereo not given),12,86*,+,8,-3
CCOc1cccc(=O)c2c(C)n(Cc3ccco3)c(C)c12,-18,95*,+,3,0
C=CCNC(=S)N1C[C@H]2CON(C)[C@H]2C[C@H]1c1ccccc1Br,.,.,.,5,.
Cc1cc2oc(=O)cc(CN3CCOCC3)c2cc1C,-8,-3,i,-6,5
Cc1ccc(C)n1-c1ccc(C(=O)O)cc1,.,91*,+,.,-13
NC(=O)Cn1c(=O)n(Cc2ccco2)c(=O)c2c3c(sc21)CCCCC3,12,98*,+,12,-7
COc1cc(C(=O)NNC(=S)NC(=O)c2ccc(Cl)cc2)cc(OC)c1OC,16,12*,i,-3,-7
C[C@H](O)[C@@H]1C(=O)N2CCc3c([nH]c4c(-c5ccccc5)cccc34)[C@@H]2C[C@@H]1N(C)C(=O)NC1CCCCC1,.,.,.,-4,.
COc1ccccc1N(C(=O)CCl)c1cn(C(C)=O)c2ccccc12,-5,4,i,-2,-1
CCc1nnc(NC(=O)c2cc(-c3ccco3)nc3ccccc23)s1,-7,76*,i,4,-2
N#CC(C#N)=C1C=C2C=C(N3CCCCC3)CCC2CC1 (stereo not given),.,?,i,.,-1
Cc1ccc(S(=O)(=O)NC2=C(N3CCN(Cc4ccccc4)CC3)C(=O)c3ccccc3C2=O)cc1,1,-5,i,1,-4
CCc1nnc(NC(=O)c2cc(-c3ccccn3)nc3ccccc23)s1,-1,-15,i,2,-3
CCn1c(SCC(=O)OC)nc2sc3c(c2c1=O)CCC3,-6,72*,i,-3,0
CC(C)OC(=O)n1c(=S)oc2ccccc21,-59,-7,i,3,7
O=C(NCc1ccccc1)[C@H]1CCCN1C(=O)[C@H]1CCCN1C(=O)c1cccc(F)c1,.,.,.,2,.
COC(=O)c1ccc(COc2ccc(/C=N/Nc3cccc(C(=O)O)c3)cc2)cc1,6,75*,+,2,-6
Cc1ccc(S(=O)(=O)CCSc2nc(C)cc(C(F)(F)F)c2C#N)cc1,-19,83*,+,1,-6
COc1ccc(C=NN(C)C(=O)Nc2cccc(Cl)c2)cc1OC,.,.,.,5,.
COC(=O)CCN(C(=O)c1ccc(N2CCCC2)c([N+](=O)[O-])c1)c1ccccn1,1,-6,i,-3,-8
Nc1[nH]c(C(=O)c2ccc(Cl)cc2)c(-c2ccc(Br)cc2)c1C(=O)NCc1ccc(Cl)cc1Cl,.,.,.,4,.
COC(=O)C1=C(C)N(C)C(=NCc2ccc(OC)cc2)NC1c1ccc(Cl)cc1 (stereo not given),.,.,.,0,.
N#CCCN(C(=O)c1ccco1)c1ccccc1,6,-14,i,8,1
SMILES,MLLE-PAM2 inh,eIF4H inh,PABP polyA inh,TCR CD3 inh,RBBP9 inh
Cc1cccn2cc(CNc3ccccc3)nc12,2,7,i,-1,-6
O=C(NC(=S)Nc1ccc(Oc2ccccc2)cc1)c1ccc(Cl)cc1,41*,-1,i,2,-2
CN1C(=O)[C@@]2(O[C@H]3C=CC=CN3C3=C2C(=O)CCC3)c2cccc(Br)c21,.,.,.,-3,.
CC1(C)CC(=O)C=C(Nc2cccc(F)c2)C1,9,-13,i,-9,.
O=C(C[n+]1ccccc1)c1ccc(NC(=O)c2ccccc2)cc1,-121,-5,+,2,-8
COC(=O)C1=C(C)N(Cc2ccccc2C(F)(F)F)C(=NCc2ccc3c(c2)OCO3)NC1c1cccc(Cl)c1 (stereo not given),.,.,.,-2,.
CSc1ccc(C2C(C#N)=C(N)Oc3c2ccc(=O)c2c(C)oc(C)c32)cc1 (stereo not given),-87,52*,+,1,-2
O=C1C(Cl)=C(N2CCCCCC2)C(=O)N1c1ccc(Cl)cc1,-8,1,i,-3,.
NNC(=O)c1cc(Cl)ccc1Cl,7,-2,i,8,-4
C[C@@H]1OC(C2CCCCC2)N(C)[C@H]2C[C@H]3c4[nH]c5cccc(-c6ccccc6)c5c4CCN3C(=O)[C@@H]12 (stereo not given in full),.,.,.,3,.
O=C1/C(=C\c2ccc(Br)o2)SC(=Nc2ccccc2)N1c1ccccc1,9,55*,+,-4,-13
Fc1ccc(NC(=S)Nc2ccc(Br)cc2)cc1,40*,1,i,-8,-4
CCN1C(=O)CC(C(=O)NCCc2ccc(S(N)(=O)=O)cc2)SC1=Nc1ccc(OC)cc1 (stereo not given),1,+,+,-1,-2
COc1cccc(C(=O)N[C@@H](CC(C)C)C(=O)N2CCC[C@H]2C(=O)NCc2ccccc2)c1,.,.,.,2,.
N#Cc1c(NC(=O)c2ccc(Cn3cc(Br)cn3)o2)sc2c1CCCCC2,8,2,i,-3,-1
COc1cc(O)c(C(C)=O)c(CC(=O)O)c1,2,96*,+,14,.
COc1cc(C(CC(=O)N2CCCC2)c2c(OC)cc(OC)c3c(-c4ccccc4)cc(=O)oc23)cc(OC)c1OC (stereo not given),-3,78*,+,-1,.
COc1ccc(NC(=S)N=Nc2c(O)[nH]c3ccccc23)cc1,41*,14,i,-2,3
Cc1cc2cc(CNC(=O)c3ccc(C)c([N+](=O)[O-])c3)ccc2[nH]1,43*,10,i,-3,-2
COc1ccc(C(=O)Nn2cnnc2)cc1OC,1,89*,+,-1,-6
CCCCCc1ccc(C(=O)CCCC)c(=S)[nH]1,38*,7,i,1,-10
Nc1cccc2c(O)cc(S(=O)(=O)O)cc12,34,.,.,.,.
O=c1[nH]ncc(N/N=C\c2cccs2)c1Cl,-4,+,+,-9,-7
